The list is not random: actives were taken first. Their share in the collection is about 3.6%.
SENP1 FRET inh – SENP1 (human) catalytic domain inhibition; Q9P0U3; recombinant SENP1 catalytic domain, CyPet-SUMO1-YPet FRET cleavage; inhibition, % at 10 µM; hit rate 0.21% among 360,000;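 active = inhibition at least 30% at 10 µM, raw YFP signal under a set limit, fluorescence ratio 0.5 to 1.5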;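 also: 0% = enzyme with DMSO and 100% = no enzyme wells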
Target sequence (Q9P0U3 419-644 limits assumed): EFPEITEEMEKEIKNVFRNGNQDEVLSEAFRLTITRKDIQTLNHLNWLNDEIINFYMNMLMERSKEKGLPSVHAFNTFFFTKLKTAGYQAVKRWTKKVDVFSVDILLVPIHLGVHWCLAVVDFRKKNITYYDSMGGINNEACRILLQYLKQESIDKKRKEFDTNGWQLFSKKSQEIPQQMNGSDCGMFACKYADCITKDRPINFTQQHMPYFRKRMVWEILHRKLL
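Test system: recombinant human SENP1 catalytic domain, His6-tagged / Medium: pH 8 Tris buffer with EDTA, NaCl, BME, BSA, NP40, catalase / Also added: SUMO1 FRET substrate flanked by Cypet and Ypet, 25 nM / Times: 50 min reaction at room temperature / Signal: FRET, CFP and YFP emission / Control set: no-enzyme low control and enzyme-plus-DMSO high control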
NR3A LBD binder – modulates the human NR3A ligand-binding domain; hit rate 2.5% among 340,000; Tm shift relative to glycine control, % at 25 µM; NR3A LBD differential scanning fluorimetry, Tm shift; 0% = protein alone, 100% = glycine-bound protein;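 active = melting temperature shift of at least 10% of the positive control shift, at one fixed dose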
ATG4B inhibitor – inhibitors of human ATG4B cysteine protease; inhibition, % at 8.33 µM; hit rate 0.51% among 340,000; AID 504462; ATG4B cleavage of LC3-PLA2, NBD-HPC fluorescence, 1 h; Q9Y4P1; in the data active = inhibition above about 40%
NadD inh – NadD (S. aureus) enzyme inhibition; purified NadD enzyme, colorimetric absorbance read-out; inhibition, % at 20 µM; hit rate 0.78% among 360,000; AID 602399; in the data active = inhibition above about 26%
UCH37 DUB inh – inhibitors of human deubiquitinating enzyme UCH37 | inhibition, % (concentration not given with the values) | Q9Y5K5 | purified proteasome/UCH37, Ub-AMC cleavage fluorescence | hit rate 0.33% among 330,000;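 active = mean inhibition over replicate wells above about 20%, limit read from the data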;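 also: 0% = compound-free wells with enzyme and 100% = wells lacking proteasome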
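assay system = human UCH37 enzyme supplied as purified proteasome complex | amount = proteasome at 0.15 nM in the dispensed enzyme solution | schedule = 30 min compound-proteasome preincubation then 25 min substrate reaction, room temperature | measured by = fluorescence, ex 355 nm, em 460 nm | benchmarks = no-proteasome wells (full inhibition) and compound-free wells (no inhibition)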
ATG4B confirm – confirmation of human ATG4B inhibitors; AID 504757; shares compounds with ATG4B inhibitor; inhibition, % at 8.33 µM; ATG4B protease fluorescent substrate cleavage assay; hit rate 92% among 320; in the data active = inhibition above about 39%
PLA2 ctr – inhibits human PLA2, flagging false ATG4B inhibitors; shares compounds with ATG4B inhibitor; purified PLA2, NBD-C6-HPC fluorescence, 45 min; inhibition, % at 8.33 µM; hit rate 66% among 1,600; in the data active = inhibition above about 50%
Target sequence (P04054 whole entry, looked up): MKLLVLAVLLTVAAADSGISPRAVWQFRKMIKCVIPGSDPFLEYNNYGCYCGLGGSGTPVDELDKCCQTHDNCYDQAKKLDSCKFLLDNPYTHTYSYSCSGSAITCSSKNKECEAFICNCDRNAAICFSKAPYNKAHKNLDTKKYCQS
* marks the source's active call; other numbers are inactive results; . = no result shown.

SMILES | SENP1 FRET inh | NR3A LBD binder | ATG4B inhibitor | NadD inh | UCH37 DUB inh | PLA2 ctr | others
Cc1cc(C)c(-c2c(N)cc(Br)cc2Br)c(N)c1 | 0 | -7 | 57* | -2 | 6 | 65*
CCCCCCCCCC(=O)NN=Cc1ccc(C)s1 | . | . | . | . | 4 | .
C=CCOc1ccc(C=NNC(=O)C(C)Sc2ccccn2)cc1OCC (configuration not stated) | . | . | . | . | 3 | .
C#Cc1ccc([C@@H]2C=C(C(=O)O)O[C@H](OCC)[C@H]2CCCO)cc1 | -84 | 2 | 59* | 1 | 1 | 72*
CC(C)(C)C(=O)ON=C(N)c1ccc(-c2csnn2)cc1 | . | . | . | . | 2 | .
O=C(ON=C(c1ccccc1)c1ccncc1)c1ccccc1[N+](=O)[O-] | . | . | . | . | 3 | .
Cc1cccc(-n2c(CCc3ccccc3)nnc2SCC(=O)c2ccccc2)c1 | 4 | -5 | 72* | 5 | 3 | 75*
CCOc1ccc(C(=O)NCC(=O)OCc2c(F)cccc2Cl)cc1OCC | 2 | 14* | 10 | -10 | . | .
COCCCNC(=O)c1c(N)n(N=Cc2ccccn2)c2nc3ccccc3nc12 | . | . | . | . | -8 | .
CC1=Nc2ccccc2/C1=C/c1c(N)n2c(S(=O)(=O)C(C)C)nsc2nc1=O | -120 | 9 | 2 | 1 | 5 | .
CCCCNc1nc(N)nc(-c2cc(Cl)ccc2O)n1 | -19 | 18* | 46* | 2 | -21 | 50*
COC(=O)c1sc(N(C)C)c(C#N)c1-c1ccccc1 | 1 | -1 | 44* | -5 | 4 | 40 | ATG4B confirm=64*
NC(=O)CSc1nc2ccc([N+](=O)[O-])cc2[nH]1 | 1 | -2 | 42* | -6 | 11 | 40 | ATG4B confirm=69*
Cc1ccc(N=Nc2c(N)[nH]n3c(=O)cc(C)nc23)cc1 | 2 | 1 | -9 | 1 | 15 | .
Oc1ccc(N=Nc2ccccc2)cc1 | 1 | 5 | 2 | 0 | 6 | .
N#Cc1c(-c2ccccc2)nc(SCC(=O)N2c3ccccc3Sc3ccccc32)[nH]c1=O | 2 | -8 | 57* | 22 | 13 | 59*
CC(C)(C)C(=O)Nc1nnc(CSCc2ccccc2F)s1 | 0 | -1 | 40* | 1 | 6 | 40 | ATG4B confirm=59*
Cc1ccsc1C=NNc1ncc(Cl)cc1Cl | . | . | . | . | -1 | .
CCCCN(CCCC)C(=S)NN=Cc1c(C)[nH]n(-c2ccccc2)c1=O | . | . | . | . | -1 | .
Nc1nonc1-n1nnc(C(=O)NN=Cc2ccc(OCc3cccc(Cl)c3)cc2)c1CN1CCCCC1 | . | . | . | . | 5 | .
CCOc1cc(C(N)=O)cc(Cl)c1OCc1ccccc1 | 3 | -2 | 49* | -8 | 7 | 71*
CCCCC[C@@H]1C=C(C(=O)O)[C@H](c2ccc3c(c2)OCO3)N1S(=O)(=O)c1ccc(C)cc1 | -19 | -2 | 50* | 9 | . | 57*
CCCCCC(=O)Nc1ccc(C(=O)NN=Cc2ccc([N+](=O)[O-])cc2)cc1 | . | . | . | . | -19 | .
COc1ccc(C(=O)On2c(-c3ccc(Br)cc3)nc3ccccc3c2=O)cc1 | 0 | 0 | 56* | 5 | 2 | 66*
Cc1ccc(-c2nn(-c3ccccc3)cc2C(=O)Nc2cccc(S(=O)(=O)NC3=NCCC3)c2)cc1 | 2 | . | . | -1 | . | .
SMILES | SENP1 FRET inh | NR3A LBD binder | ATG4B inhibitor | NadD inh | UCH37 DUB inh | PLA2 ctr | others
O=C(O)c1ccccc1-c1ccccc1C(=O)Nc1ccc2c(c1)CCC2 | 0 | 4 | -8 | 4 | 2 | .
O=Cc1c(Nc2cccc(C(F)(F)F)c2)nc2ccccn2c1=O | 1 | 2 | -3 | -8 | 5 | .
Cc1ccc(C(=O)Nc2ncc(Cc3ccc(F)cc3)s2)o1 | -2 | 0 | 57* | -1 | -1 | 64*
Cc1cc(C(=O)N2CCCC(C(=O)c3ccc(Oc4ccccc4)cc3)C2)n[nH]1 (configuration not stated) | 0 | 0 | 46* | 1 | 4 | 39 | ATG4B confirm=62*
O=C(Nc1nnc(Cc2c[nH]c3ccccc23)s1)c1ccc(Cl)cc1Cl | -33 | 26* | 52* | 13 | 0 | 51*
CCOC(=O)NN=Cc1ccc(OC)c(O)c1 | . | . | . | . | 5 | .
